Data set [1] has as its target T1, Sodium- and chloride-dependent glycine transporter 1 (Homo sapiens, UniProt P48067).
T1 sequence (P48067 whole entry): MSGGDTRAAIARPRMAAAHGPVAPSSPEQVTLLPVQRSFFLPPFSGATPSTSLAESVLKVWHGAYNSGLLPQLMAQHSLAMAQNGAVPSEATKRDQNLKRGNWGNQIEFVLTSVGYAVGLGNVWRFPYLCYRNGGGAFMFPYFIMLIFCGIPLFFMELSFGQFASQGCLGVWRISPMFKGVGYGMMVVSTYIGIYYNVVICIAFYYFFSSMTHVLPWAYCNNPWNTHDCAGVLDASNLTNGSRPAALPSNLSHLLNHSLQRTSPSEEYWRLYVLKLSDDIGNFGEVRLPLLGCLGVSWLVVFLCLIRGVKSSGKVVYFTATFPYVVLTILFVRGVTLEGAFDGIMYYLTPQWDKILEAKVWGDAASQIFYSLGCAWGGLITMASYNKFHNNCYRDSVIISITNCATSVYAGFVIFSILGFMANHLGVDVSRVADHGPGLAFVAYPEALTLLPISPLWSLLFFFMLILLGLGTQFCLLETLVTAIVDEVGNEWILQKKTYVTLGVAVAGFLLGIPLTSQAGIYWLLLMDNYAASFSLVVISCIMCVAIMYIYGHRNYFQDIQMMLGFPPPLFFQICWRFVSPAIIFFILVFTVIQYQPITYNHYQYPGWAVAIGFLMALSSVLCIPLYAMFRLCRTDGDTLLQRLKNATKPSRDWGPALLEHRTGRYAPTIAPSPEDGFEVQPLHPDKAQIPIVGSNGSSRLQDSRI
Briefly: Displacement of [3H]N-Methyl-SSR504734 from human GlyT1c expressed in cell membranes incubated for 1 hr by liquid scintillation spectrometry.

Data set [2] can be described thus: Clearance in rat liver microsomes at 0.5 uM incubated up to 30 mins in presence of NADPH by LC-MS/MS method. The data set is classed as ADME, microsome. The settings on record: read-out: CLH.
The nature of data set [3]: Clearance in human liver microsomes at 0.5 uM incubated up to 30 mins in presence of NADPH by LC-MS/MS method. The data set is classed as ADME, microsome. To be noted: read-out: CLH.
Data set [4] can be described thus: Oral bioavailability in dog. The data set is classed as ADME, organism-based, Canis lupus familiaris. The settings on record: in vivo.
Data set [5] is described as follows: Solubility in water. Type of data set: physicochemical.
In data set [6] the target is T2, Sodium- and chloride-dependent glycine transporter 1 (Homo sapiens) (UniProt P48067).
T2 sequence (whole entry): T1 sequence (P48067 whole entry)
Kind of data set: Inhibition of GlyT1c (unknown origin) expressed in Xenopus laevis oocytes clamped at -60 mV assessed as reduction in 3000 uM glycine-induced membrane currents at 300 nM pre-treated with glycine for 1 min followed by compound dosing for 3 mins by two-electrode voltage clamp assay. Type of data set: cell-based. A digest of the protocol:
(§1)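 Oocytes expressing GlyT1c were stimulated with 10 µM or 3000 µM glycine to evoke transporter current. Compound at 300 nM was added to the glycine solution, and % inhibition of the current was calculated. Mode of inhibition was judged by comparing inhibition at the two glycine levels. Data are mean ± SD, N>4 oocytes.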

Data set [7] can be described thus: fCmax in Sprague-Dawley rat brain at 2 mg/kg, ip measured after 8 to 24 hrs by LC-MS/MS method. The settings on record: in vivo. Type of data set: ADME, organism-based.
For data set [8], the target named is T2, Sodium- and chloride-dependent glycine transporter 1 (Homo sapiens). Briefly: Inhibition of GlyT1c (unknown origin) expressed in Xenopus laevis oocytes clamped at -60 mV assessed as reduction in 10 uM glycine-induced membrane currents at 300 nM pre-treated with glycine for 1 min followed by compound dosing for 3 mins by two-electrode voltage clamp assay. Type of data set: cell-based. A digest of the protocol:
as §1

Data set [9] has as its target Voltage-gated inwardly rectifying potassium channel KCNH2 (Homo sapiens, UniProt Q12809). Kind of data set: Inhibition of human ERG.
Data set [10] in a line: Efflux ratio in MDCK2-MDR1 cells at 1 uM incubated fro 1 hr by LC-MS/MS method. The data set is classed as ADME, cell-based, Canis lupus familiaris. The settings on record: dog, MDCK-MDR1.
The subject of data set [11] is Mus musculus. Kind of data set: Reversal of L687,414-induced hyperlocomotion in mouse at 0.3 to 3 mg/kg, ip dosed 120 mins before test followed by L687,414 dosing for 15 mins before test and measured after 60 mins by Wilcoxon-Mann-Whitney test. The data set is classed as functional. A digest of the protocol: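 Non-habituated mice received test agent (0.3, 1.0, 3.0 mg/kg) or vehicle i.p. 120 min before test, then 50 mg/kg L-687,414 or vehicle i.p. 15 min before test; locomotor activity recorded for 60 min; n=8 mice per group, mean ± SEM; Mann-Whitney and Dunn's multiple comparisons tests.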

Data set [12] relates to Mus musculus. Kind of data set: In-vivo binding affinity to GlyT1 in mouse assessed as target occupancy in forebrains dosed intraperitoneally using [3H]N-methyl-SSR504734 as radioligand after 1 hr by liquid scintillation counting method. The data set is classed as functional. To be noted: ip. The gist of the method: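 Mice dosed i.p. at several doses; forebrain homogenates then tested ex vivo for binding of a GlyT1 radioligand to give target occupancy, with ED50 for 50% occupancy estimated across the dose range.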

The nature of data set [13]: Permeability in MDCK2-MDR1 cells at 1 uM incubated fro 1 hr by LC-MS/MS method. The settings on record: dog, MDCK-MDR1; read-out: permeability. The data set is classed as ADME, cell-based, Canis lupus familiaris.
Data set [14] is described as follows: Oral bioavailability in Sprague-Dawley rat at measured after 8 to 24 hrs by LC-MS/MS method. The settings on record: in vivo. The data set is classed as ADME, organism-based.
Data set [15] has as its target T2, Sodium- and chloride-dependent glycine transporter 1 (Homo sapiens). Briefly: Non-competitive inhibition of GlyT1c (unknown origin) expressed in Xenopus laevis oocytes clamped at -60 mV assessed as reduction in glycine-induced membrane currents at 300 nM pre-treated with glycine for 1 min followed by compound dosing for 3 mins by two-electrode voltage clamp assay. Type of data set: cell-based. A digest of the protocol: as §1

Data set [16] in a line: Drug level in Sprague-Dawley rat brain at 0.2 mg/kg, ip measured after 8 to 24 hrs by LC-MS/MS method. Type of data set: ADME, organism-based. To be noted: in vivo, read-out: Drug uptake.

From ChEMBL document CHEMBL4145681, “Discovery of Novel Aminotetralines and Aminochromanes as Selective and Competitive Glycine Transporter 1 (GlyT1) Inhibitors” (J Med Chem, 2018) come the findings set out here.

pIC50, pKi: −log10 of the molar value. The source made the active and inactive calls. The calls are words filed in the database; no cut-off is given here. A value given as a limit tells only on which side of the number the result lay.

Chain of Voltage-gated inwardly rectifying potassium channel KCNH2 (Q12809 whole entry): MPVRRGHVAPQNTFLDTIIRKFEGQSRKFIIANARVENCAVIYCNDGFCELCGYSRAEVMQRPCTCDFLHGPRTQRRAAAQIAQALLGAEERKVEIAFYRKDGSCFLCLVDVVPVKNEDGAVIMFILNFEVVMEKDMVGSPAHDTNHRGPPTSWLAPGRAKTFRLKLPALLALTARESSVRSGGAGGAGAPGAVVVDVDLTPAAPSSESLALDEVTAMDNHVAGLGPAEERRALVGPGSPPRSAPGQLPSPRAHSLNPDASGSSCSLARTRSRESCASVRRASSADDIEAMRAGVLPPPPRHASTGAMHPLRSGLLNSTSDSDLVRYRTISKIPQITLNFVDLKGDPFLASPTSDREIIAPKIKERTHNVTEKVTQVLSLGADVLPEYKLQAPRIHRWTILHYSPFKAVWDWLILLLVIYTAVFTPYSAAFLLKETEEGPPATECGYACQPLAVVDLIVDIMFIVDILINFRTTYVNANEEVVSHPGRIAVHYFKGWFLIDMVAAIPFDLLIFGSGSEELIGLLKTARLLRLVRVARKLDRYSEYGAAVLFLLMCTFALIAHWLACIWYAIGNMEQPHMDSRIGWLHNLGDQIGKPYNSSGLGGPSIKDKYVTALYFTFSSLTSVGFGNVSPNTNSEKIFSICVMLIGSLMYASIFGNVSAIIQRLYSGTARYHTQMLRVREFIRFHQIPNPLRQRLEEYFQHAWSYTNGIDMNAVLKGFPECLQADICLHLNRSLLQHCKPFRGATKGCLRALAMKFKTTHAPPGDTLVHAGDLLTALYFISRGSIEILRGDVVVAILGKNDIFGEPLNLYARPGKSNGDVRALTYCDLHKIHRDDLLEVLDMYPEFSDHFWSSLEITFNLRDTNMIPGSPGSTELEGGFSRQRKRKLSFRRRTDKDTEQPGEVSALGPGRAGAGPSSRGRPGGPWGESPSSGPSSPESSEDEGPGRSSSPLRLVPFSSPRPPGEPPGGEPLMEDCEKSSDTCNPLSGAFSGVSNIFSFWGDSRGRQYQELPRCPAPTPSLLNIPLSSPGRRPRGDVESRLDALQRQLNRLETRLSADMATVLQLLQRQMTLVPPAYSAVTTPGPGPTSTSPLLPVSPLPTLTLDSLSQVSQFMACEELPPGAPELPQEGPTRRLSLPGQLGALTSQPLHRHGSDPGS

In data set [1], `Cn1cnc(S(=O)(=O)NCCOc2ccc3c(c2)[C@@H](Cc2ccccc2)[C@@H](N2CCC2)CC3)c1` showed a pKi of 9.10. In addition, the microsomal CLint at 0.5 µM in [2] amounted to 55 µL/min/mg; in data set [3], 10 µL/min/mg. Also, the bioavailability was 75% in data set [4] and 17% in data set [14]. Also, in data set [5], the solubility is greater than 1000 µg/mL. The inhibition in data set [6] was 39%; in data set [8], 97%; in the data set with Mus musculus [11], “Dose-dependent effect”. In [7], the fCmax was found to be 2 nM. Moreover, in [9], the pIC50 is 4.82. The efflux ratio at 1 h, 1 µM in data set [10] came to 12. For the same compound, the ED50 was 0.8 mg/kg in the data set with Mus musculus [11] and 1.4 mg/kg with Mus musculus [12]. In addition, in data set [13], the Papp at 1 h, 1 µM amounted to 22 ×10⁻⁶ cm/s.

Regarding `C[C@H](Oc1ccc(S(C)(=O)=O)cc1C(=O)N1CCN(c2ncc(C(F)(F)F)cc2F)CC1)C(F)(F)F` [BITOPERTIN], the pKi in [1] was 7.33. In addition, the inhibition was found to be 95% in data set [6] and 67% in data set [8]. The inhibition entry in [15] is “Active”.

The compound `Cn1cnc(S(=O)(=O)NCCOc2ccc3c(c2)[C@@H](Cc2ccccc2)[C@@H](N2CCCC2)CC3)c1` had a pKi in data set [1] of 8.92. Further, the figures for the bioavailability in [4] and in [14] were 49% and 29%, respectively. In [5], this compound came in with a solubility greater than 1000 µg/mL. Also, the fCmax in data set [7] worked out at 2 nM. For the same compound, the efflux ratio at 1 h, 1 µM in data set [10] stood at 7.2. In addition, in the data set with Mus musculus [12], the ED50 worked out at 1.6 mg/kg. In addition, in data set [13], the Papp at 1 h, 1 µM came out at 17 ×10⁻⁶ cm/s.

In data set [1], `Cn1cnc(S(=O)(=O)NCc2ccc3c(c2)[C@@H](Cc2ccccc2)[C@@H](N2CCC2)CC3)c1` (relative stereo) gave a pKi of 8.52. Also, the bioavailability in data set [4] is 75%; in data set [14], 51%. Also, in the data set with Mus musculus [12], the ED50 worked out at 1.8 mg/kg.

Regarding `O=S(=O)(CC1CC1)NC1CN(c2ccc3c(c2)[C@@H](Cc2ccccc2)[C@@H](N2CCC2)CC3)C1`, in data set [1], the pKi is 9.05. Also, the microsomal CLint at 0.5 µM in [2] is 85 µL/min/mg; in data set [3], less than 23 µL/min/mg. Also, the fCmax in data set [7] was 18.7 nM. Also, in [9], the pIC50 is 5.36. Further, the efflux ratio at 1 h, 1 µM in data set [10] came to 1.7. The ED50 in the data set on Mus musculus [12] was found to be 0.2 mg/kg. In data set [16], the concentration came to 0.9 nM.
